Experimental data reported in ChEMBL document CHEMBL1145956, “Indanylidenes. 2. Design and synthesis of (E)-2-(4-chloro-6-fluoro-1-indanylidene)-N-methylacetamide, a potent antiinflammatory and analgesic agent without centrally acting muscle relaxant activity” (2003).

Assays:
Rattus norvegicus [1] = assay: Inhibition of trypsin hyperalgesia when administered perorally in rat; assay type: functional
How it was run: (§1)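 Rat trypsin hyperalgesia model for mild analgesia. Compounds given orally, either as % inhibition at 20 mg/kg or as ED50 in mg/kg. Each compound tested two or three times.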

Mus musculus [2] = assay: Effective dose required for muscle relaxant profile in mouse by rotarod assay, when compound administered perorally; assay type: functional; details: po
How it was run: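 Rotorod model of sedation, mouse, with oral dosing. Used for compounds that passed the Straub tail ip screen. At least three doses, N=6 animals per dose group. ED50 in mg/kg.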

Mus musculus [3] = assay: Effective dose required for muscle relaxant profile evaluated by straub tail assay when administered perorally in mouse; assay type: functional; details: po
How it was run: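 Morphine-induced Straub tail model of muscle relaxant activity, mouse, with oral dosing. Oral testing followed only where ip inhibition at 100 mg/kg exceeded 50%. At least three doses, N=6 animals per dose group. ED50 in mg/kg.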

Rattus norvegicus [4] = assay: Percent inhibition of analgesia activity when administered perorally at 20 mg/kg in rat; assay type: functional; how it was run: as §1
[5] = Ratio of rotarod to that of staub tail; assay type: functional
How it was run: (§2)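 Oral rotorod ED50 divided by oral Straub tail ED50, both in mouse, as an index of sedative potential. Each ED50 from at least three doses, N=6 animals per dose.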

Mus musculus [6] = assay: Percent inhibition of muscle relaxant profile evaluated by straub tail assay when administered intraperitoneally at 100 mg/kg in mouse; assay type: functional; details: route intraperitoneal; for % effect at 100 mg/kg: Mus musculus
How it was run: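 Morphine-induced Straub tail model of muscle relaxant activity, mouse. Compound given intraperitoneally at 100 mg/kg and read out as % inhibition.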

Rattus norvegicus [7] = species: Rattus norvegicus; assay: Antiinflammatory activity against trypsin hyperalgesia in rat at peroral dose of compound; details: po
Rattus norvegicus [8] = assay: Antiinflammatory activity against 3h carrageenan pleurisy (edma) in rat peroral administration; assay type: functional; details: po
How it was run: (§3)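 Rat 3 h carrageenan pleurisy model, read out as pleural cell count and as edema. Compounds given orally, either as % inhibition at 20 mg/kg or as ED50 in mg/kg. Each compound tested two or three times.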

Rattus norvegicus [9] = assay: Antiinflammatory activity against 3h carrageenan pleurisy (cells) in rat peroral administration; assay type: functional; details: po; how it was run: as §3
Rattus norvegicus [10] = assay: Antiinflammatory activity against 3h carrageenan pleurisy (cells) in rat at 20 mg/kg peroral administration; assay type: functional; details: route oral; how it was run: as §3
Rattus norvegicus [11] = assay: Antiinflammatory activity against 3h carrageenan pleurisy (edma) in rat at 20 mg/kg peroral administration; assay type: functional; details: route oral; how it was run: as §3
[12] = Ratio of rotarod to that of staub tail; ND is activity not determined.; assay type: functional; how it was run: as §2
[13] = Ratio of rotarod to that of straub tail; assay type: functional
How it was run: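 Ratio of oral rotorod ED50 (sedation) to oral ED50 in the morphine-induced Straub tail test. Only compounds giving >50% inhibition in the Straub tail test at 100 mg/kg ip went on to oral testing in both assays. Each assay generally used at least three doses with N=6 animals per dose group; variability approximately 15%.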

Rattus norvegicus [14] = assay: Antiinflammatory activity against 3h carrageenan pleurisy (edma) in rat mg/kg peroral administration; assay type: functional; details: po; how it was run: as §3
[15] = Rattus norvegicus, po, read-out: ED50

Which results are given for NC(=O)/C=C1\CCc2c(Cl)cc(F)cc21 (stereo in doubt) [listing 1 of 2 here]?
ED50 (Rattus norvegicus [1]; [15]): 7 mg/kg; ED50 (Mus musculus [2]): 96 mg/kg; ED50 (Mus musculus [3]): 73 mg/kg; inhibition in vivo at 20 mg/kg (Rattus norvegicus [4]; Rattus norvegicus, po): 70%

With O=C(/C=C1\CCc2c(Cl)cc(F)cc21)NC1CC1 as the molecule, how does the ED50 (Rattus norvegicus [1]; [15]) read?
Its ED50 is 0.9 mg/kg.

What about the ED50 (Mus musculus [2]) of the same molecule?
The ED50 was 44 mg/kg.

What about the ED50 (Mus musculus [3]) of the same molecule?
Its ED50 is 44 mg/kg.

And the Ratio [5]?
The Ratio was 1.

And the inhibition in vivo at 20 mg/kg (Rattus norvegicus [4]; Rattus norvegicus, po)?
The inhibition in vivo at 20 mg/kg was 75%.

What about the % effect at 100 mg/kg (Mus musculus [6]; ip) of the same molecule?
The % effect at 100 mg/kg was 100%.

With COc1ccc2cc([C@H](C)C(=O)O)ccc2c1 [NAPROXEN] as the molecule, how does the ED50 (Rattus norvegicus [7]) read?
Its ED50 is 14 mg/kg.

For NC(=O)/C=C1\CCc2c(Cl)cc(F)cc21 (stereo in doubt; 3), which ED50 (Rattus norvegicus [8]) is on record?
The ED50 was 11 mg/kg.

And the ED50 (Rattus norvegicus [1])?
The ED50 was 4 mg/kg.

And the ED50 (Rattus norvegicus [9])?
Its ED50 is 11 mg/kg.

What about the Inhibition (Rattus norvegicus [4]; route oral, 20 mg/kg) of the same molecule?
Its Inhibition is 79%.

What about the % effect (Mus musculus [6]) of the same molecule?
Its % effect is 0%.

What does the source list for CNC(=O)/C=C1\CCc2cc(Cl)cc(Cl)c21?
inhibition in vivo at 20 mg/kg (Rattus norvegicus [10]): 0%; inhibition in vivo at 20 mg/kg (Rattus norvegicus [11]): 34%; inhibition in vivo at 20 mg/kg (Rattus norvegicus [4]; Rattus norvegicus, po): 22%; % effect at 100 mg/kg (Mus musculus [6]; ip): 50%

For NC(=O)/C=C1\CCc2cc(Cl)c(F)cc21, which ED50 (Mus musculus [2]) is on record?
Its ED50 is 56 mg/kg.

What about the ED50 (Mus musculus [3]) of the same molecule?
Its ED50 is 50 mg/kg.

What about the Ratio [5] of the same molecule?
The Ratio was 1.1.

What about the inhibition in vivo at 20 mg/kg (Rattus norvegicus [4]; Rattus norvegicus, po) of the same molecule?
Its inhibition in vivo at 20 mg/kg is 19%.

And the % effect at 100 mg/kg (Mus musculus [6]; ip)?
Its % effect at 100 mg/kg is 100%.

With NC(=O)/C=C1\CCc2c(Cl)cc(F)cc21 (stereo in doubt) [listing 2 of 2 here] as the molecule, how does the Ratio [12] read?
Its Ratio is 1.3.

Which inhibition in vivo at 20 mg/kg (Rattus norvegicus [10]) does the source give for CNC(=O)/C=C1\CCc2c(C)cc(F)cc21 here?
The inhibition in vivo at 20 mg/kg was 15%.

And the inhibition in vivo at 20 mg/kg (Rattus norvegicus [11])?
The inhibition in vivo at 20 mg/kg was 40%.

What about the inhibition in vivo at 20 mg/kg (Rattus norvegicus [4]; Rattus norvegicus, po) of the same molecule?
The inhibition in vivo at 20 mg/kg was 77%.

And the % effect at 100 mg/kg (Mus musculus [6]; ip)?
The % effect at 100 mg/kg was 67%.

What does the source list for CNC(=O)/C=C1\CCc2c(Cl)cc(Cl)cc21?
inhibition in vivo at 20 mg/kg (Rattus norvegicus [10]): 9%; ED50 (Mus musculus [3]): > 100 mg/kg; inhibition in vivo at 20 mg/kg (Rattus norvegicus [4]; Rattus norvegicus, po): 12%; % effect at 100 mg/kg (Mus musculus [6]; ip): 83%

For CNC(=O)/C=C1\CCc2cc(Cl)c(F)cc21, which inhibition in vivo at 20 mg/kg (Rattus norvegicus [4]; Rattus norvegicus, po) is on record?
Its inhibition in vivo at 20 mg/kg is 22%.

And the % effect at 100 mg/kg (Mus musculus [6]; ip)?
The % effect at 100 mg/kg was 17%.

For NC(=O)/C=C1\CCc2c(Br)cc(F)cc21, which ED50 (Rattus norvegicus [8]) is on record?
Its ED50 is over 20 mg/kg.

What about the ED50 (Rattus norvegicus [9]) of the same molecule?
Its ED50 is over 20 mg/kg.

For Cc1cc(F)cc2c1CC/C2=C\C(=O)NC1CC1, which inhibition in vivo at 20 mg/kg (Rattus norvegicus [10]) is on record?
Its inhibition in vivo at 20 mg/kg is 5%.

And the inhibition in vivo at 20 mg/kg (Rattus norvegicus [11])?
Its inhibition in vivo at 20 mg/kg is 7%.

And the inhibition in vivo at 20 mg/kg (Rattus norvegicus [4]; route oral)?
The inhibition in vivo at 20 mg/kg was 97%.

With NC(=O)/C=C1\CCc2cc(Cl)cc(Cl)c21 as the molecule, how does the ED50 (Rattus norvegicus [1]; [15]) read?
Its ED50 is over 10 mg/kg.

What about the ED50 (Rattus norvegicus [10]) of the same molecule?
Its ED50 is 5 mg/kg.

And the ED50 (Mus musculus [2])?
Its ED50 is 55 mg/kg.

And the ED50 (Rattus norvegicus [11])?
Its ED50 is 34 mg/kg.

And the ED50 (Mus musculus [3])?
Its ED50 is under 100 mg/kg.

And the inhibition in vivo at 20 mg/kg (Rattus norvegicus [4]; Rattus norvegicus, po)?
Its inhibition in vivo at 20 mg/kg is 79%.

And the % effect at 100 mg/kg (Mus musculus [6]; ip)?
The % effect at 100 mg/kg was 100%.

What does the source list for NC(=O)/C=C1\CCc2c(F)cc(F)cc21?
ED50 (Rattus norvegicus [1]; [15]): 4 mg/kg; ED50 (Rattus norvegicus [9]): 19 mg/kg; ED50 (Rattus norvegicus [11]): 15 mg/kg; ED50 (Mus musculus [3]): 68.7 mg/kg; Ratio [13]: 2; inhibition in vivo at 20 mg/kg (Rattus norvegicus [4]; route oral): 100%; inhibition in vivo at 100 mg/kg (Mus musculus [6]; ip): 100%

With Cc1cc(F)cc2c1CC/C2=C\C(N)=O as the molecule, how does the ED50 (Rattus norvegicus [1]; [15]) read?
The ED50 was 10 mg/kg.

What about the inhibition in vivo at 20 mg/kg (Rattus norvegicus [10]) of the same molecule?
The inhibition in vivo at 20 mg/kg was 11%.

What about the inhibition in vivo at 20 mg/kg (Rattus norvegicus [11]) of the same molecule?
Its inhibition in vivo at 20 mg/kg is 24%.

What about the inhibition in vivo at 20 mg/kg (Rattus norvegicus [4]; Rattus norvegicus, po) of the same molecule?
Its inhibition in vivo at 20 mg/kg is 92%.

What about the % effect (Mus musculus [6]) of the same molecule?
The % effect was 0%.

With CC(C)Cc1ccc(C(C)C(=O)O)cc1 (centres undefined) [IBUPROFEN] as the molecule, how does the ED50 (Rattus norvegicus [10]) read?
Its ED50 is 34 mg/kg.

And the ED50 (Rattus norvegicus [11])?
Its ED50 is 8 mg/kg.

Which ED50 (Rattus norvegicus [8]) does the source give for CNC(=O)/C=C1\CCc2c(Cl)cc(F)cc21 here?
The ED50 was 5 mg/kg.

What about the ED50 (Rattus norvegicus [1]; [15]) of the same molecule?
Its ED50 is 1.4 mg/kg.

What about the ED50 (Rattus norvegicus [9]) of the same molecule?
The ED50 was 8 mg/kg.

What about the inhibition in vivo at 20 mg/kg (Rattus norvegicus [4]; route oral) of the same molecule?
Its inhibition in vivo at 20 mg/kg is 100%.

And the % effect at 100 mg/kg (Mus musculus [6]; ip)?
The % effect at 100 mg/kg was 50%.

Which inhibition in vivo at 20 mg/kg (Rattus norvegicus [4]; Rattus norvegicus, po) does the source give for O=C(/C=C1\CCc2c(F)cc(Cl)cc21)NC1CC1 here?
Its inhibition in vivo at 20 mg/kg is 31%.

With NC(=O)/C=C1\CCc2c(F)cc(Cl)cc21 as the molecule, how does the ED50 (Rattus norvegicus [1]; [15]) read?
The ED50 was over 10 mg/kg.

What about the inhibition in vivo at 20 mg/kg (Rattus norvegicus [10]) of the same molecule?
Its inhibition in vivo at 20 mg/kg is 34%.

And the inhibition in vivo at 20 mg/kg (Rattus norvegicus [11])?
Its inhibition in vivo at 20 mg/kg is 36%.

What about the % effect at 100 mg/kg (Mus musculus [6]; ip) of the same molecule?
Its % effect at 100 mg/kg is 33%.

Which inhibition in vivo at 20 mg/kg (Rattus norvegicus [4]; Rattus norvegicus, po) does the source give for O=C(/C=C1\CCc2cc(Cl)c(F)cc21)NC1CC1 here?
The inhibition in vivo at 20 mg/kg was 27%.

Which ED50 (Rattus norvegicus [9]) does the source give for Cc1cc(Cl)c2c(c1)/C(=C/C(N)=O)CC2 here?
The ED50 was over 25 mg/kg.

What about the ED50 (Rattus norvegicus [14]) of the same molecule?
Its ED50 is over 25 mg/kg.

Which results are given for NC(=O)/C=C1\CCc2c(Cl)cc(Cl)cc21?
ED50 (Rattus norvegicus [8]): 20 mg/kg; ED50 (Rattus norvegicus [1]; [15]): 4.1 mg/kg; ED50 (Rattus norvegicus [9]): 25 mg/kg; % effect (Mus musculus [6]): 0%
